ChEMBL document CHEMBL4699666, “Cyclic Peptidyl Inhibitors against CAL/CFTR Interaction for Treatment of Cystic Fibrosis” (J Med Chem, 2020)
Calls of active or inactive are those of the source. No cut-off for these calls is given here. Positions of bridges follow the written chain, without caps; N, C: chain ends. Non-standard residues stand in square brackets, D forms with d. Residues, ends and D or L forms follow the SMILES beside them. *: point of attachment. 2Nal = N[C@@H](Cc1ccc2ccccc2c1)C(=O)O; Bta = N[C@@H](Cc1csc2ccccc12)C(=O)O; Pen = CC(C)(S)[C@H](N)C(=O)O; Tle = CC(C)(C)[C@H](N)C(=O)O; Nicotinoyl = O=C(c1cccnc1)*; Pip = O=C(O)[C@@H]1CCCCN1

Experiments:
[1] = molecular target: T1, Na(+)/H(+) exchange regulatory cofactor NHE-RF1 (Homo sapiens, UniProt O14745); test: Binding affinity to NHERF1 PDZ1 domain (unknown origin) expressed in Escherichia coli BL21 incubated for 1 hr by fluorescence polarization based competition assay
T1 sequence (O14745 whole entry): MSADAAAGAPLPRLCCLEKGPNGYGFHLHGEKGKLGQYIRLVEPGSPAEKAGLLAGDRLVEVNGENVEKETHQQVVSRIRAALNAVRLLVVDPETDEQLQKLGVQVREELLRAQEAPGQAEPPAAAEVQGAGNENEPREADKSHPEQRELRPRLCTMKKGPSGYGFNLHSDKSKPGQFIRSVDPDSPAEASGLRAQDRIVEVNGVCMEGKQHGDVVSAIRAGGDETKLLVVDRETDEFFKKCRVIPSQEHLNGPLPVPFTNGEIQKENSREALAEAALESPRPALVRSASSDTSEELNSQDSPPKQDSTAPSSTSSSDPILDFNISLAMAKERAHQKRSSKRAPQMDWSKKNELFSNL
Summary of the method: (§1)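 CAL, NHERF1 and NHERF2 PDZ domains carried a C-terminal His6 tag, were expressed in E. coli BL21 (0.1 mM IPTG, 16 h at 18 °C) and purified on Ni-NTA. For direct binding, 50 nM fluorescein-labelled peptide was titrated with PDZ protein (0–2.5 μM CAL; 0–25 μM NHERF1/2) in PBS pH 7.4 with 0.01% Triton X-100 and 2 mM TCEP for 1 h at room temperature. Fluorescence polarization gave KD; n = 3.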

[2] = molecular target: T2, Na(+)/H(+) exchange regulatory cofactor NHE-RF2 (Homo sapiens, UniProt Q15599); test: Binding affinity to NHERF2 PDZ1 domain (unknown origin) expressed in Escherichia coli BL21 incubated for 1 hr by fluorescence polarization based competition assay; summary of the method: as §1
[3] = molecular target: T2, Na(+)/H(+) exchange regulatory cofactor NHE-RF2; test: Binding affinity to NHERF2 PDZ2 domain (unknown origin) expressed in Escherichia coli BL21 incubated for 1 hr by fluorescence polarization based competition assay
[4] = molecular target: T3, Golgi-associated PDZ and coiled-coil motif-containing protein (Homo sapiens, UniProt Q9HD26); test: Binding affinity to C-terminal His6 tagged CAL PDZ domain (unknown origin) expressed in Escherichia coli BL21 incubated for 1 hr by fluorescence polarization assay
Homo sapiens [5] = organism: Homo sapiens; test: Selectivity index, ratio of Kd for binding affinity to NHERF1 PDZ1 domain (unknown origin) expressed in Escherichia coli BL21 to Kd for binding affinity to C-terminal His6 tagged CAL PDZ domain (unknown origin) expressed in Escherichia coli BL21; summary of the method: as §1
Homo sapiens [6] = organism: Homo sapiens; test: Selectivity index, ratio of Kd for binding affinity to NHERF2 PDZ1 domain (unknown origin) expressed in Escherichia coli BL21 to Kd for binding affinity to C-terminal His6 tagged CAL PDZ domain (unknown origin) expressed in Escherichia coli BL21; summary of the method: as §1
[7] = molecular target: T3, Golgi-associated PDZ and coiled-coil motif-containing protein; test: Binding affinity to C-terminal His6 tagged CAL PDZ domain (unknown origin) expressed in Escherichia coli BL21 incubated for 1 hr using FAM-ANSRWPTSII-OH probe by fluorescence polarization based competition assay
[8] = tested on: Cystic fibrosis transmembrane conductance regulator (Homo sapiens), P13569 [F508del]; test: Corrector activity at CFTR F508del mutant in human CF-HBE cells isolated from patient with F508del mutation assessed as increase in short-circuit current at 5 uM incubated for 24 hrs; assay type: cell-based; conditions: Epithelial cell, filed as activator
Summary of the method: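 Primary bronchial epithelia from F508del/F508del donors (three donors) were grown at air/liquid interface and given corrector (5 μM VX-661) or none. After 24 h, peptide or DMSO was applied apically in Hank's solution for 1 h, then removed, and cells were kept a further 24 h. Ussing chambers used Ringer's with a low-chloride apical side. Isc changes were read after forskolin (10 μM) activation and Inh-172 inhibition; n = 5 filters.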

[9] = molecular target: T3, Golgi-associated PDZ and coiled-coil motif-containing protein; test: Binding affinity to C-terminal His6 tagged CAL PDZ domain (unknown origin) expressed in Escherichia coli BL21 incubated for 1 hr using FAM-22 probe by fluorescence polarization based competition assay
[10] = Drug uptake in human HeLa cells at 5 uM incubated for 2 hrs by flow cytometry relative to CPP9; assay type: ADME, cell-based
Summary of the method: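 Naphthofluorescein-labelled cyclic peptides (5 μM final, 0.5% DMSO, in DMEM with 10% FBS) were applied to HeLa cells, seeded the day before at 15 × 10^4 per well, for 2 h at 37 °C. Cells were washed with cold DPBS, trypsinized and analysed by flow cytometry. Mean fluorescence was expressed as % of CPP9; n = 3.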

Epithelial cell = test: Inhibition of CAL and CFTR F508del mutant interaction in human CF-HBE cells isolated from patient with F508del mutation assessed as increase in short-circuit current at 100 nM incubated for 24 hrs in presence of 5 uM VX-809 by relative to VX-809 alone; assay type: cell-based; conditions: time 2.0 hrs, in the assay text read “incubated for 2 hrs” for “incubated for 24 hrs”
Summary of the method: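 Primary F508del-homozygous bronchial epithelia from one donor, grown at air/liquid interface, were treated with 5 μM VX-809 for 48 h, then with 100 nM peptide for 2 h. Short-circuit current was measured in an Ussing chamber and scaled to VX-809 alone (100%). Results are 2–3 replicates per condition.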

[11] = Half life in 25% human serum at 100 uM incubated for 24 hrs at 37 degC by HPLC analysis; assay type: ADME, cell-free
Summary of the method: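 Human serum diluted 1:4 in DPBS was pre-warmed to 37 °C, and peptide (100 μM final) was incubated in it at 37 °C. At each time point, aliquots were deproteinized with 15% TCA in MeOH plus MeCN for 24 h at 4 °C and centrifuged. Supernatants were analysed by reversed-phase HPLC, reading at 214 nm, for intact peptide remaining.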

[12] = Drug uptake in human HeLa cells assessed as absolute cytosolic entry efficiency at 5 uM incubated for 2 hrs by flow cytometry; assay type: ADME, subcellular, Cytoplasm

T2 sequence (Q15599 whole entry, the tested form may be a part): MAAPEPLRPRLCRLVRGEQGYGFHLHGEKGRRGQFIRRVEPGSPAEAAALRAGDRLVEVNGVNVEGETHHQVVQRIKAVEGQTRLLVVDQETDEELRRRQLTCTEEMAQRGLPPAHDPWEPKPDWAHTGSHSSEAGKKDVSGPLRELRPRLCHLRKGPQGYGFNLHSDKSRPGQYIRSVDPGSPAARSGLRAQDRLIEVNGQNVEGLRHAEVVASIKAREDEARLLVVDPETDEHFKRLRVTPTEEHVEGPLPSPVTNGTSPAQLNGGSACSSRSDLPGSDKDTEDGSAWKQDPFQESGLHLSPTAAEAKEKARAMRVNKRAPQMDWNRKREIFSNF
Sequence of Cystic fibrosis transmembrane conductance regulator (Homo sapiens), P13569 [F508del] (P13569 as listed by the source): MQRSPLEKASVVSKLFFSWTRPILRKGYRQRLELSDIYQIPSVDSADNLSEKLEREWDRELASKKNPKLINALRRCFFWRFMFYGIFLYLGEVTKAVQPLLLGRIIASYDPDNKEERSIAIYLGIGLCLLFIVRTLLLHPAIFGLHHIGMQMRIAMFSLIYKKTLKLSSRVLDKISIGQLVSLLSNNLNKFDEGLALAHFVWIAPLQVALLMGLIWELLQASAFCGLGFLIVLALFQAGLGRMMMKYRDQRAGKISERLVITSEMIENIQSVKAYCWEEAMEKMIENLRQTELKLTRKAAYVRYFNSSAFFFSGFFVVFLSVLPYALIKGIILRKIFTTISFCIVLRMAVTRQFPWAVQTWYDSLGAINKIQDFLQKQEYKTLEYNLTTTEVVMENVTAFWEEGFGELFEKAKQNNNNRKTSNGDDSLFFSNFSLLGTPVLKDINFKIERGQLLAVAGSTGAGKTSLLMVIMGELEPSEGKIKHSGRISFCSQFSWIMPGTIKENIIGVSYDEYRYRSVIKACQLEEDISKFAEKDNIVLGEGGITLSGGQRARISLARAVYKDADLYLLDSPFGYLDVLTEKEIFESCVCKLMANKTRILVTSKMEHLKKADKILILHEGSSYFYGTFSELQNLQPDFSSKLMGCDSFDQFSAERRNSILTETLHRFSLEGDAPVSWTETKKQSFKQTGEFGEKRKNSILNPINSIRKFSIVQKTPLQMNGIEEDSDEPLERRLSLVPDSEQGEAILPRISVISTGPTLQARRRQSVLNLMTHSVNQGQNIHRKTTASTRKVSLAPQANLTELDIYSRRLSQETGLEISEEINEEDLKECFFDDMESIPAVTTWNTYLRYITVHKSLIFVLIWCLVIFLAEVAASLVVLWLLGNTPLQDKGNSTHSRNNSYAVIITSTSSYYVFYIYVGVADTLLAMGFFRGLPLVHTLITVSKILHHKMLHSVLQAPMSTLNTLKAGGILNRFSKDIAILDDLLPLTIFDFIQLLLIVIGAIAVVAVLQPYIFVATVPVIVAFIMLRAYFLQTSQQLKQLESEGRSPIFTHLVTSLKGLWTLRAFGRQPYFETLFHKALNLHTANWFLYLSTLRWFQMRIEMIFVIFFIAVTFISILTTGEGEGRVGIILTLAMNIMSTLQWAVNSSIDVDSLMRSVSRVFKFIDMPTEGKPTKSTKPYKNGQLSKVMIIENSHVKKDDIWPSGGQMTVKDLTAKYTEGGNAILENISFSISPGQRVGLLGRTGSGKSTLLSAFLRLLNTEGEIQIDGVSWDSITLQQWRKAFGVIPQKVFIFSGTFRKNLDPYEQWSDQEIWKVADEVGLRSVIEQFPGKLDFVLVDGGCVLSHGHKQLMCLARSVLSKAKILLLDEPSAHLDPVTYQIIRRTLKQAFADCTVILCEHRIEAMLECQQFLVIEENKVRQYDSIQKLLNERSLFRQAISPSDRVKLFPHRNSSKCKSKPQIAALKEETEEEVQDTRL

Kd [1]	Kd [2]	Kd [3]	Kd [4]	Compound	further results
1640 nM	1870 nM	4070 nM	113 nM	C[C@@H](O)[C@H](NC(=O)[C@@H](NC(=O)[C@H](CCC(N)=O)NC(=O)[C@H](Cc1c[nH]c2ccccc12)NC(=O)[C@H](Cc1ccc2ccccc2c1)NC(=O)[C@H](CCCNC(=N)N)NC(=O)[C@H](CCCNC(=N)N)NC(=O)[C@@H](CCCNC(=N)N)NC(=O)[C@H](CS)NC(=O)CCNC(=S)Nc1ccc(-c2c3ccc(=O)cc-3oc3cc(O)ccc23)c(C(=O)O)c1)C(C)(C)S)C(=O)N[C@@H](CCCNC(=N)N)C(=O)N[C@H](C(=O)O)C(C)(C)C	
780 nM	1370 nM	7480 nM	6 nM	C[C@@H](O)[C@H](NC(=O)[C@@H](NC(=O)[C@@H]1CCCCN1C(=O)[C@H](Cc1csc2ccccc12)NC(=O)[C@H](Cc1ccc2ccccc2c1)NC(=O)[C@H](CCCNC(=N)N)NC(=O)[C@H](CCCNC(=N)N)NC(=O)[C@@H](CCCNC(=N)N)NC(=O)[C@H](CS)NC(=O)COCCOCCNC(=S)Nc1ccc2c(c1)C(=O)OC21c2ccc(O)cc2Oc2cc(O)ccc21)C(C)(C)S)C(=O)N[C@@H](CCCNC(=N)N)C(=O)N[C@H](C(=O)O)C(C)(C)C	
330 nM	560 nM	2820 nM	49 nM	C[C@@H](O)[C@H](NC(=O)[C@@H](NC(=O)[C@@H](NC(=O)[C@H](Cc1csc2ccccc12)NC(=O)[C@H](Cc1ccc2ccccc2c1)NC(=O)[C@H](CCCNC(=N)N)NC(=O)[C@H](CCCNC(=N)N)NC(=O)[C@@H](CCCNC(=N)N)NC(=O)[C@H](CS)NC(=O)COCCOCCNC(=O)c1ccc2c(c1)C(=O)OC21c2ccc(O)cc2Oc2cc(O)ccc21)C(C)(C)S)C(C)(C)C)C(=O)N[C@@H](CCCNC(=N)N)C(=O)N[C@H](C(=O)O)C(C)(C)C	Ratio (Homo sapiens [5]): 6.7; Ratio (Homo sapiens [6]): 11.4
				CC(=O)N[C@@H](CCCNC(=N)N)C(=O)N[C@@H](CCCNC(=N)N)C(=O)N[C@@H](Cc1ccccc1)C(=O)N[C@@H](Cc1c[nH]c2ccccc12)C(=O)N[C@@H](CCC(N)=O)C(=O)N[C@@H](CS)C(=O)N[C@H](C(=O)N[C@@H](CCCCNC(=N)N)C(=O)N[C@H](C(=O)O)C(C)(C)C)[C@@H](C)O	IC50 [7]: 2400 nM
3970 nM	6040 nM	7660 nM	87 nM	C[C@@H](O)[C@H](NC(=O)[C@@H](NC(=O)[C@@H]1CCCN1C(=O)[C@H](Cc1csc2ccccc12)NC(=O)[C@H](Cc1ccc2ccccc2c1)NC(=O)[C@H](CCCNC(=N)N)NC(=O)[C@H](CCCNC(=N)N)NC(=O)[C@@H](CCCNC(=N)N)NC(=O)[C@H](CS)NC(=O)COCCOCCNC(=S)Nc1ccc2c(c1)C(=O)OC21c2ccc(O)cc2Oc2cc(O)ccc21)C(C)(C)S)C(=O)N[C@@H](CCCNC(=N)N)C(=O)N[C@H](C(=O)O)C(C)(C)C	
				CC(C)(CO)c1cc2cc(NC(=O)C3(c4ccc5c(c4)OC(F)(F)O5)CC3)c(F)cc2n1C[C@@H](O)CO	Activity [8]: Active
				CC(=O)N[C@@H](CS)C(=O)N[C@H](CCCNC(=N)N)C(=O)N[C@@H](CCCNC(=N)N)C(=O)N[C@@H](CCCNC(=N)N)C(=O)N[C@@H](Cc1ccc2ccccc2c1)C(=O)N[C@@H](Cc1csc2ccccc12)C(=O)N[C@H](C(=O)N[C@H](C(=O)N[C@H](C(=O)N[C@@H](CCCNC(=N)N)C(=O)N[C@H](C(=O)O)C(C)(C)C)[C@@H](C)O)C(C)(C)C)C(C)(C)S (Ac-C[dR]RR[2Nal][Bta][Pen][Tle]TR[Tle]-OH)	IC50 [9]: 240 nM; Drug uptake [10]: 518%
				CC(=O)N[C@H]1CSSC(C)(C)[C@@H](C(=O)N[C@H](C(=O)N[C@H](C(=O)N[C@@H](CCCNC(=N)N)C(=O)N[C@H](C(=O)O)C(C)(C)C)[C@@H](C)O)C(C)(C)C)NC(=O)[C@H](Cc2csc3ccccc23)NC(=O)[C@H](Cc2ccc3ccccc3c2)NC(=O)[C@H](CCCNC(=N)N)NC(=O)[C@H](CCCNC(=N)N)NC(=O)[C@@H](CCCNC(=N)N)NC1=O (Ac-C[dR]RR[2Nal][Bta][Pen][Tle]TR[Tle]-OH; disulfide 1-7)	inhibition (Epithelial cell): inactive
				CC(=O)N[C@@H](CS)C(=O)N[C@H](CCCNC(=N)N)C(=O)N[C@@H](CCCNC(=N)N)C(=O)N[C@@H](CCCNC(=N)N)C(=O)N[C@@H](Cc1ccc2ccccc2c1)C(=O)N[C@@H](Cc1csc2ccccc12)C(=O)N1CCCC[C@H]1C(=O)N[C@H](C(=O)N[C@H](C(=O)N[C@@H](CCCNC(=N)N)C(=O)N[C@H](C(=O)O)C(C)(C)C)[C@@H](C)O)C(C)(C)S (Ac-C[dR]RR[2Nal][Bta][Pip][Pen]TR[Tle]-OH)	IC50 [9]: 20 nM; Drug uptake [10]: 61%; half-life at 100 µM [11]: > 24 h
				CC(=O)N[C@@H](CCCNC(=N)N)C(=O)N[C@@H](CCCNC(=N)N)C(=O)N[C@@H](Cc1ccccc1)C(=O)N[C@@H](Cc1c[nH]c2ccccc12)C(=O)N[C@@H](CCC(N)=O)C(=O)N[C@@H](CS)C(=O)N[C@H](C(=O)N[C@@H](CCCCNC(=O)c1cccnc1)C(=O)N[C@H](C(=O)O)C(C)(C)C)[C@@H](C)O (Ac-RRFWQCTK(Nicotinoyl)[Tle]-OH)	IC50 [7]: 2200 nM
				CC(=O)N[C@@H](CCCNC(=N)N)C(=O)N[C@@H](CCCNC(=N)N)C(=O)N[C@@H](Cc1ccccc1)C(=O)N[C@@H](Cc1c[nH]c2ccccc12)C(=O)N[C@H](CS)C(=O)N[C@@H](CS)C(=O)N[C@H](C(=O)N[C@@H](CCCNC(=N)N)C(=O)N[C@H](C(=O)O)C(C)(C)C)[C@@H](C)O (Ac-RRFW[dC]CTR[Tle]-OH)	IC50 [7]: 10000 nM
				N=C(N)NCCC[C@@H]1NC(=O)[C@H](Cc2ccc3ccccc3c2)NC(=O)[C@@H](Cc2ccccc2)NC(=O)[C@H](CCC(N)=O)NC(=O)[C@@H](CCCNC(=N)N)NC(=O)[C@H](CCCNC(=N)N)NC(=O)[C@@H](CCCNC(=N)N)NC1=O (cyclo([2Nal]R[dR]R[dR]Q[dF]))	Drug uptake [12]: 62%
